Source: ChEMBL document CHEMBL1157468, “Design, synthesis, and testing of non-nephrotoxic desazadesferrithiocin polyether analogues” (J Med Chem, 2008)

Key:
Rattus norvegicus [1] = experiment: Iron-clearing efficiency in non-iron-overloaded Sprague-Dawley rat at 150 umol/kg, po after 24 hrs relative to control; type: functional
Summary of the method: (§1)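 Male Sprague–Dawley rats (400–450 g), not iron-loaded and bile duct-cannulated, got one dose of 50, 150 or 300 µmol/kg po, or 300 µmol/kg sc. Vehicle was water or the monosodium salt. Bile was collected every 3 h for 24 h and urine at 24 h. Iron was measured by atomic absorption. Efficiency was treated minus control iron excretion, divided by theoretical output (2:1 ligand:iron), as a percent; mean ± SEM.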

Rattus norvegicus [2] = experiment: Iron-clearing efficiency in non-iron-overloaded Sprague-Dawley rat at 50 umol/kg, po after 24 hrs relative to control; type: functional; summary of the method: as §1
Rattus norvegicus [3] = experiment: Iron-clearing efficiency in non-iron-overloaded Sprague-Dawley rat bile assessed as iron excretion at 300 umol/kg, po; type: functional; summary of the method: as §1
Rattus norvegicus [4] = experiment: Iron-clearing efficiency in non-iron-overloaded Sprague-Dawley rat bile assessed as iron excretion at 150 umol/kg, po; type: functional; summary of the method: as §1
Rattus norvegicus [5] = experiment: Iron-clearing efficiency in non-iron-overloaded Sprague-Dawley rat bile assessed as iron excretion at 50 umol/kg, po; type: functional; summary of the method: as §1
Rattus norvegicus [6] = experiment: Iron-clearing efficiency in non-iron-overloaded Sprague-Dawley rat at 300 umol/kg, sc after 24 hrs relative to control; type: functional; summary of the method: as §1
Sapajus apella [7] = experiment: Iron-clearing efficiency in iron-overloaded Cebus apella at 150 umol/kg, po after 2 days relative to control; type: functional
Summary of the method: (§2)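 Monkeys (Cebus apella, 3.5–4 kg) were iron-loaded to about 500 mg Fe/kg with iv iron dextran and rested at least 60 days. They then got one 150 µmol/kg dose, po or sc. Feces and urine were collected every 24 h from 4 days before to 5 days after dosing, and iron was measured by flame atomic absorption. Efficiency was the 2-day post-drug iron minus the 4-day pre-drug baseline, divided by theoretical output (2:1 ligand:iron); mean ± SEM.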

Sapajus apella [8] = experiment: Iron-clearing efficiency in iron-overloaded Cebus apella at 150 umol/kg, sc after 2 days relative to control; type: functional; summary of the method: as §2
Rattus norvegicus [9] = experiment: Toxicity in iron-overloaded Sprague-Dawley rat assessed as survival at 75 umol/kg/day, po after 28 days by non-renal perfusion protocol; type: organism-based; conditions: in vivo, 672 h
Summary of the method: (§3)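 Male Sprague–Dawley rats were iron-loaded with ip iron dextran, 105 mg/kg/dose × 4 over two weeks, then given two weeks to equilibrate (about 350 mg Fe/kg). They received oral gavage once daily for 28 days in the afternoon, unfasted, six per group, with age-matched controls. Euthanasia was 24 h after the last dose. Survival was recorded, and kidney and bone marrow were sent for histopathology.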

Rattus norvegicus [10] = experiment: Toxicity in iron-overloaded Sprague-Dawley rat assessed as survival at 150 umol/kg/day, po after 28 days by non-renal perfusion protocol; type: organism-based; conditions: in vivo, 672 h; summary of the method: as §3
Rattus norvegicus [11] = experiment: Toxicity in iron-overloaded Sprague-Dawley rat assessed as survival at 300 umol/kg/day, po after 28 days by non-renal perfusion protocol; type: organism-based; conditions: in vivo, 672 h; summary of the method: as §3
Rattus norvegicus [12] = experiment: Toxicity in non-iron-overloaded Sprague-Dawley rat assessed as survival at 75 umol/kg/day, po after 28 days by non-renal perfusion protocol; type: organism-based; conditions: in vivo, 672 h
Summary of the method: (§4)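 Male Sprague–Dawley rats with normal iron stores, unfasted, received oral gavage once daily in the afternoon for 28 days, six per group, with age-matched untreated controls. Euthanasia was 24 h after the last dose. Survival was recorded over the dosing period, and kidney and bone marrow were examined histopathologically.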

Rattus norvegicus [13] = experiment: Toxicity in non-iron-overloaded Sprague-Dawley rat assessed as survival at 150 umol/kg/day, po after 28 days by non-renal perfusion protocol; type: organism-based; conditions: in vivo, 672 h; summary of the method: as §4
Rattus norvegicus [14] = experiment: Toxicity in non-iron-overloaded Sprague-Dawley rat assessed as survival at 300 umol/kg/day, po after 28 days by non-renal perfusion protocol; type: organism-based; conditions: in vivo, 672 h; summary of the method: as §4
Rattus norvegicus [15] = experiment: Nephrotoxicity in Sprague-Dawley rat assessed as heavy vacuolized renal tubules at […] for 7 days by renal perfusion studies; type: toxicity, organism-based; conditions: in vivo, 168 h, in the assay text read “237 umol/kg” for “273 umol/kg”
Summary of the method: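 Male Sprague–Dawley rats (200–250 g), fasted overnight, got 237 µmol/kg/dose po twice daily (474 µmol/kg/day) for 7 days and were fed about 3 h post-drug. Untreated age-matched rats were controls. One day post-drug, under pentobarbital, kidneys were perfusion-fixed with glutaraldehyde in Tyrode's buffer and embedded in TAAB. 500 nm sections were stained with toluidine blue and examined by light microscopy at 400×.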

Liver [16] = experiment: Biodistribution in Sprague-Dawley rat liver assessed per gram tissue wet weight at 300 umol/kg, sc after 1 hr; type: ADME, organism-based; conditions: in vivo
Liver [17] = experiment: Biodistribution in Sprague-Dawley rat liver assessed per gram tissue wet weight at 300 umol/kg, po after 1 hr; type: ADME, organism-based; conditions: in vivo
Summary of the method: (§5)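 Male Sprague–Dawley rats (250–350 g) got one 300 µmol/kg dose, po or sc. Vehicle was water or the monosodium salt (free acid plus 1 equiv NaOH). Three rats per time point were euthanized by CO2 at 1, 2 or 4 h. Plasma came from citrated cardiac blood; liver, kidney, heart and pancreas were removed. Drug levels were measured by HPLC with UV detection at 310 nm against linear calibration curves (detection limit 0.25 µM).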

Liver [18] = experiment: Biodistribution in Sprague-Dawley rat liver assessed per gram tissue wet weight at 300 umol/kg, sc after 2 hrs; type: ADME, organism-based; conditions: in vivo
Liver [19] = experiment: Biodistribution in Sprague-Dawley rat liver assessed per gram tissue wet weight at 300 umol/kg, po after 2 hrs; type: ADME, organism-based; conditions: in vivo; summary of the method: as §5
Liver [20] = experiment: Biodistribution in Sprague-Dawley rat liver assessed per gram tissue wet weight at 300 umol/kg, sc after 4 hrs; type: ADME, organism-based; conditions: in vivo
Liver [21] = experiment: Biodistribution in Sprague-Dawley rat liver assessed per gram tissue wet weight at 300 umol/kg, po after 4 hrs; type: ADME, organism-based; conditions: in vivo; summary of the method: as §5
Kidney [22] = experiment: Biodistribution in Sprague-Dawley rat kidney assessed per gram tissue wet weight at 300 umol/kg, sc after 1 hr; type: ADME, organism-based; conditions: in vivo
Kidney [23] = experiment: Biodistribution in Sprague-Dawley rat kidney assessed per gram tissue wet weight at 300 umol/kg, po after 1 hr; type: ADME, organism-based; conditions: in vivo; summary of the method: as §5
Kidney [24] = experiment: Biodistribution in Sprague-Dawley rat kidney assessed per gram tissue wet weight at 300 umol/kg, sc after 2 hrs; type: ADME, organism-based; conditions: in vivo
Kidney [25] = experiment: Biodistribution in Sprague-Dawley rat kidney assessed per gram tissue wet weight at 300 umol/kg, po after 2 hrs; type: ADME, organism-based; conditions: in vivo; summary of the method: as §5
Kidney [26] = experiment: Biodistribution in Sprague-Dawley rat kidney assessed per gram tissue wet weight at 300 umol/kg, sc after 4 hrs; type: ADME, organism-based; conditions: in vivo
Kidney [27] = experiment: Biodistribution in Sprague-Dawley rat kidney assessed per gram tissue wet weight at 300 umol/kg, po after 4 hrs; type: ADME, organism-based; conditions: in vivo; summary of the method: as §5
Heart [28] = experiment: Biodistribution in Sprague-Dawley rat heart assessed per gram tissue wet weight at 300 umol/kg, sc after 1 hr; type: ADME, organism-based; conditions: in vivo
Heart [29] = experiment: Biodistribution in Sprague-Dawley rat heart assessed per gram tissue wet weight at 300 umol/kg, po after 1 hr; type: ADME, organism-based; conditions: in vivo; summary of the method: as §5
Heart [30] = experiment: Biodistribution in Sprague-Dawley rat heart assessed per gram tissue wet weight at 300 umol/kg, sc after 2 hrs; type: ADME, organism-based; conditions: in vivo
Heart [31] = experiment: Biodistribution in Sprague-Dawley rat heart assessed per gram tissue wet weight at 300 umol/kg, po after 2 hrs; type: ADME, organism-based; conditions: in vivo; summary of the method: as §5
Heart [32] = experiment: Biodistribution in Sprague-Dawley rat heart assessed per gram tissue wet weight at 300 umol/kg, sc after 4 hrs; type: ADME, organism-based; conditions: in vivo
Pancreas [33] = experiment: Biodistribution in Sprague-Dawley rat pancreas assessed per gram tissue wet weight at 300 umol/kg, sc after 1 hr; type: ADME, organism-based; conditions: in vivo
Pancreas [34] = experiment: Biodistribution in Sprague-Dawley rat pancreas assessed per gram tissue wet weight at 300 umol/kg, po after 1 hr; type: ADME, organism-based; conditions: in vivo; summary of the method: as §5
Pancreas [35] = experiment: Biodistribution in Sprague-Dawley rat pancreas assessed per gram tissue wet weight at 300 umol/kg, sc after 2 hrs; type: ADME, organism-based; conditions: in vivo
Pancreas [36] = experiment: Biodistribution in Sprague-Dawley rat pancreas assessed per gram tissue wet weight at 300 umol/kg, po after 2 hrs; type: ADME, organism-based; conditions: in vivo; summary of the method: as §5
Pancreas [37] = experiment: Biodistribution in Sprague-Dawley rat pancreas assessed per gram tissue wet weight at 300 umol/kg, sc after 4 hrs; type: ADME, organism-based; conditions: in vivo
Pancreas [38] = experiment: Biodistribution in Sprague-Dawley rat pancreas assessed per gram tissue wet weight at 300 umol/kg, po after 4 hrs; type: ADME, organism-based; conditions: in vivo; summary of the method: as §5
Plasma [39] = experiment: Biodistribution in Sprague-Dawley rat plasma at 300 umol/kg, sc after 1 hr; type: ADME, organism-based; conditions: in vivo
Plasma [40] = experiment: Biodistribution in Sprague-Dawley rat plasma at 300 umol/kg, po after 1 hr; type: ADME, organism-based; conditions: in vivo; summary of the method: as §5
Plasma [41] = experiment: Biodistribution in Sprague-Dawley rat plasma at 300 umol/kg, sc after 2 hrs; type: ADME, organism-based; conditions: in vivo
Plasma [42] = experiment: Biodistribution in Sprague-Dawley rat plasma at 300 umol/kg, po after 2 hrs; type: ADME, organism-based; conditions: in vivo; summary of the method: as §5
Plasma [43] = experiment: Biodistribution in Sprague-Dawley rat plasma at 300 umol/kg, sc after 4 hrs; type: ADME, organism-based; conditions: in vivo
Plasma [44] = experiment: Biodistribution in Sprague-Dawley rat plasma at 300 umol/kg, po after 4 hrs; type: ADME, organism-based; conditions: in vivo; summary of the method: as §5

COCCOCCOCCOc1cccc(C2=N[C@@](C)(C(=O)O)CS2)c1O [DEFERITAZOLE]
Activity (Rattus norvegicus [1]): 18.7%
Activity (Rattus norvegicus [2]): 20.7%
Activity (Rattus norvegicus [3]): >95%
Activity (Rattus norvegicus [4]): >95%
Activity (Rattus norvegicus [5]): >95%
Activity (Rattus norvegicus [6]): 13.4%
Activity (Sapajus apella [7]): 23%
Activity (Sapajus apella [8]): 21.5%
Activity (Rattus norvegicus [9]): Non-toxic
Activity (Rattus norvegicus [10]): Non-toxic
Activity (Rattus norvegicus [11]): Non-toxic
Activity (Rattus norvegicus [12]): Non-toxic
Activity (Rattus norvegicus [13]): Non-toxic
Activity (Rattus norvegicus [14]): Non-toxic
Activity (Rattus norvegicus [15]): Non-toxic
Drug uptake (Liver [16]): 318 nmol/g
Drug uptake (Liver [17]): 234 nmol/g
Drug uptake (Liver [18]): 193 nmol/g
Drug uptake (Liver [19]): 151 nmol/g
Drug uptake (Liver [20]): 168 nmol/g
Drug uptake (Liver [21]): 87 nmol/g
Drug uptake (Kidney [22]): 259 nmol/g
Drug uptake (Kidney [23]): 150 nmol/g
Drug uptake (Kidney [24]): 145 nmol/g
Drug uptake (Kidney [25]): 48 nmol/g
Drug uptake (Kidney [26]): 90 nmol/g
Drug uptake (Kidney [27]): 15 nmol/g
Drug uptake (Heart [28]): 16 nmol/g
Drug uptake (Heart [29]): 9 nmol/g
Drug uptake (Heart [30]): 8 nmol/g
Drug uptake (Heart [31]): 4 nmol/g
Drug uptake (Heart [32]): 6 nmol/g
Drug uptake (Pancreas [33]): 22 nmol/g
Drug uptake (Pancreas [34]): 9 nmol/g
Drug uptake (Pancreas [35]): 30 nmol/g
Drug uptake (Pancreas [36]): 24 nmol/g
Drug uptake (Pancreas [37]): 12 nmol/g
Drug uptake (Pancreas [38]): 6 nmol/g
Drug uptake (Plasma [39]): 46 nmol/g
Drug uptake (Plasma [40]): 26 nmol/g
Drug uptake (Plasma [41]): 24 nmol/g
Drug uptake (Plasma [42]): 9 nmol/g
Drug uptake (Plasma [43]): 13 nmol/g
Drug uptake (Plasma [44]): 2 nmol/g
